Screens from PubChem.
Compounds with a hit are over-represented: about 2.4% of the library has one in this group of screens.
SUMO1-SIM PPI: SUMO1-SIM interaction modulation | P63165 | actives 0.33% (n = 360,000) | SUMO1 binding to a labelled peptide, TR-FRET, 1 h | inhibition, % at 20 µM; in the data active = inhibition above about 37%
Target sequence (P63165 whole entry, looked up): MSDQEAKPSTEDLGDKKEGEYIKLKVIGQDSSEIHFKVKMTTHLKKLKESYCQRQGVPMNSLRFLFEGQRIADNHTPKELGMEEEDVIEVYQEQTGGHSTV
DNMT1 block: DNMT1 (human) enzyme inhibition. P26358. DNMT1 molecular beacon, Hinp1I cleavage, fluorescence. inhibition (reported as % activation of signal), % at 10 µM. actives 0.83% (n = 360,000); in the data active = inhibition above about 50%
LMPTP block: LMPTP (human) inhibition; inhibition, % at 20 µM; actives 0.22% (n = 360,000); P24666; AID 651560; recombinant LMPTP-A, OMFP fluorogenic substrate, fluorescence intensity;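 active = compounds that cut the enzyme signal by at least half of the control window in the single-dose screen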
Target sequence (P24666 whole entry, looked up): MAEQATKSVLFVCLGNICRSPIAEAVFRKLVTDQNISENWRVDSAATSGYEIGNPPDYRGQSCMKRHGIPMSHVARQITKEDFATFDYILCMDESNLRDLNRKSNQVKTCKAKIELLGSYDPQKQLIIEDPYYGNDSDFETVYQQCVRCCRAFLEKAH
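Assay system: LMPTP-A enzyme. Input: 0.625 nM LMPTP-A final. Probe or stimulus: 400 µM OMFP. Compound dosing: single 20 µM dose. Schedule: 50 min dark incubation at room temperature. Detection: fluorescence intensity of OMFP turnover product. Read-out: percent inhibition versus substrate-only and uninhibited controls. Benchmarks: no-enzyme low control, uninhibited high control.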
STEP block: inhibitors of human striatal-enriched phosphatase STEP; P54829; recombinant STEP, OMFP fluorogenic substrate, fluorescence; inhibition, % at 20 µM; actives 0.25% (n = 360,000); AID 588621;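 active = inhibition at 20 µM, scaled per plate between control wells, above about 37%, limit read from the data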
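material = STEP tyrosine phosphatase | reagent = fluorogenic phosphatase substrate OMFP at 25 µM final | doses = single compound dose of 20 µM, 1% DMSO final | schedule = 20 min reaction, room temperature, in the dark | measured by = fluorescence, 480/540 nm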
NadD block: NadD (S. aureus) enzyme inhibition | purified NadD enzyme, colorimetric absorbance read-out | inhibition, % at 20 µM | actives 0.78% (n = 360,000) | AID 602399; in the data active = inhibition above about 26%
Scp-1 inhibitor: Scp-1 (human) phosphatase inhibition; actives 0.88% (n = 340,000); inhibition, % at 20 µM; Recombinant Scp1, phosphopeptide, malachite green phosphate absorbance; AID 493091; Q9GZU7;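 active = inhibition above about 50% at 20 µM, limit read from the data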
Target sequence (Q9GZU7 76-261 limits assumed): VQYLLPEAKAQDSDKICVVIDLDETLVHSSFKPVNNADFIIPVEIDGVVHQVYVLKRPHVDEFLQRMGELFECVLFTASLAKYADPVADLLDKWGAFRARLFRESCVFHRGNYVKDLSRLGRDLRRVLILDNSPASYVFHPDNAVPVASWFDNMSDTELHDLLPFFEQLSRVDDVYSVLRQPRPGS
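System: SCP-1 catalytic domain; Reagent: Phospho 17-mer peptide substrate; Doses: one concentration, 20 µM, with 1.0% DMSO; Incubation: 45 min room-temperature reaction, 5 min colour, 30 min stabiliser; Signal: Phosphate-binding colour reagent, absorbance read at 630 nm.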
Hits are given with their value; n = inactive; x = no result given.

SMILES	SUMO1-SIM PPI	DNMT1 block	LMPTP block	STEP block	NadD block	Scp-1 inhibitor
Nc1ccc2cc3[nH]c4cc(N)ccc4c3nc2c1	n	194	58	n	54	n
O=C(O)c1cccc(NC(=S)N/N=C/c2cccc(O)c2)c1	n	n	n	n	n	n
COc1ccccc1OCc1cc(C(=O)N(C)CCC2CCCCO2)no1 (centres undefined)	n	n	n	n	n	n
O=S(=O)(Nc1cc2nc3ccccc3nc2n1Cc1ccccc1)c1ccc(Cl)cc1	51	89	n	n	n	n
COc1ccc(Cc2c(C(C)(C)C)nc3cc(C)c(Br)c(C)n23)c(C)c1	n	x	n	x	n	x
COc1ccc2c(c1)CCCN2C(N)=Nc1ccc(Cl)cc1	n	n	n	n	n	n
Cc1ccc(C(=O)NCc2ccc3c(c2)OCO3)o1	n	n	n	n	n	n
C#CCOCCOCCOCCNc1nc(N2CCN(C(=O)[C@H](Cc3cc4ccccc4[nH]3)n3cc([C@@H](N)CC(C)C)nn3)CC2)nc(N2CCN(C(=O)[C@H](Cc3cc4ccccc4[nH]3)n3cc([C@@H](N)CC(C)C)nn3)CC2)n1	n	n	n	n	70	n
CS(=O)(=O)c1ccc2nc(NC(=O)c3cc4ccccc4o3)sc2c1	n	n	n	n	n	n
CCOC(=O)c1sc(N/N=C/c2cc(Br)c(O)c(OC)c2)nc1C	n	n	n	84	n	n
O=C(O)c1ccc(S(=O)(=O)/N=C2\C=C(Nc3ccccc3F)C(=O)c3ccccc32)cc1	74.9	74.2	n	n	n	n
COC(=O)[C@]1(C)N[C@H](CN(C)C(C)=O)[C@@H]2C(=O)N(C)C(=O)[C@@H]21	n	n	n	n	n	n
Cc1ccc(-n2c(C)cc(/C=N/NC(=O)Cn3c4ccccc4c(=O)c4ccccc43)c2C)cc1	n	n	n	n	37	n
Cc1ccc(C(=O)COC(=O)c2cc(=O)[nH]c3ccccc23)cc1C	n	n	n	n	n	80.6
O=C(Nc1ccc(S(=O)(=O)N2CCCC2)cc1)C1CC(=O)N(CCc2ccccc2)C1 (centres undefined)	n	n	n	n	n	x
O=C1NC[C@@H](CCCCN2C[C@H](Cc3ccc(O)cc3)N(CCc3ccc(O)cc3)C(=O)C2=O)N(CCc2ccc(O)cc2)C1=O	44	x	n	x	n	x
O=C(NCCc1csc(-c2ccccc2)n1)c1ccc(Br)o1	n	n	n	n	n	n
O=C(c1ccc2nc(-c3ccco3)c(-c3ccco3)nc2c1)N1CCN(c2ncccn2)CC1	n	n	n	n	n	95
N#C/C(=C\c1ccc(O)c(O)c1)C(=O)Nc1cccc2ncccc12	n	n	66	n	86	n
O=C(CS(=O)(=O)c1ccc(Br)cc1)N1CCOCC1	n	n	n	n	n	n
O=C1CCNc2cc3ccccc3cc21	n	n	n	n	31	n
O=C(Nc1nccs1)c1cc(-c2ccccn2)nc2c(Cl)cccc12	53	n	n	n	n	n
CCOc1ccc(S(=O)(=O)Nc2cccc(C(=O)NCCCN3CCOCC3)c2)cc1	n	n	n	n	n	n
COCCCC1CCN(Cc2nc(Cc3ccccc3Cl)no2)CC1	n	n	n	n	n	n
COc1ccc(C2NCCc3c2[nH]c2ccccc32)cc1CN1CCc2cc(OC)c(OC)cc2C1C (centres undefined)	n	n	52	n	n	n
SMILES	SUMO1-SIM PPI	DNMT1 block	LMPTP block	STEP block	NadD block	Scp-1 inhibitor
COc1ccc(NC(=O)CN(C)C(=O)c2cc3c(s2)CCC3)cc1	76	97	64	n	n	86
CCN1CCc2nc(N)sc2C1	n	n	n	96.4	n	n
Cc1ccc(S(=O)(=O)N2[C@@H](c3ccc(C(C)(C)C)cc3)C(C(=O)O)=CC[C@H]2c2ccc(Cl)c(Cl)c2)cc1	42.9	n	n	n	n	n
O=C1S/C(=C\c2ccc(O)c([N+](=O)[O-])c2)C(=O)N1Cc1cccc([N+](=O)[O-])c1	n	n	n	n	n	n
Cc1cccc2cc(C#N)c(NCCCn3ccnc3)nc12	n	n	n	n	n	n
Cc1cccc2cc(/C=N/NC(=O)c3ccncc3)c(Cl)nc12	n	n	n	n	n	n
COc1cc(/C=N/Nc2nc3ccccc3s2)ccc1OC(=O)c1ccccc1F	n	n	n	n	n	n
CCCCCCCC/C=C\CCCCCCCC(=O)O	n	59	n	n	n	n
CCCCn1c(N)c(S(=O)(=O)c2ccc(C)cc2)c2nc3ccccc3nc21	39.4	n	n	n	n	n
S=c1[nH]nc2ccc3ccccc3n12	n	n	71	n	n	x
COc1ccccc1NS(=O)(=O)c1cc(NC(C)=O)ccc1N1CCCCC1	n	n	n	n	n	n
O=C1Nc2ccccc2N(C(=O)c2c(F)cccc2F)C1c1nc2ccccc2[nH]1 (centres undefined)	n	x	n	x	n	x
COc1ccc(NC(=O)c2cccc3c2C(=O)c2ccc(-c4ccc(F)cc4OCc4ccccc4)cc2S3(=O)=O)cc1	n	n	n	n	29.8	n
CN1CCN(CC(C)(C)NS(=O)(=O)c2ccccc2)CC1	n	n	n	n	n	n
Cc1ccc(Cn2nc(C)cc2C(=O)Nc2ccccc2Cl)cc1	n	n	n	n	n	n
Cc1nc(N)nc(N)c1-c1ccc(Cl)c(Cl)c1	n	n	56.7	n	n	n
CCN(CC(=O)NC1CCS(=O)(=O)C1)c1ccc(S(=O)(=O)N(CC)CC)cc1[N+](=O)[O-] (centres undefined)	n	n	n	n	n	n
COc1cc(NS(=O)(=O)c2ccc(OC)c(C)c2C)c(OC)cc1Cl	n	n	n	n	n	n
CC[C@@]1(O)C(=O)OCc2c1cc1n(c2=O)Cc2cc3c(N)cccc3nc2-1	n	n	n	n	n	56.9
Cc1cccc(N2C(=O)CC(Sc3nc(-c4ccccc4)c4cc(Cl)ccc4n3)C2=O)c1 (centres undefined)	44	n	n	n	n	n
CC(=O)c1ccc(NC(=O)c2ccc(N3C(=O)c4cccnc4C3=O)cc2)cc1	41	n	n	n	n	n
CCOC(=O)C1=C[C@@H](c2ccccc2)N(S(=O)(=O)c2ccc(C)cc2)[C@H]1c1ccccc1Cl	n	n	n	n	n	x
COc1ccc(S(=O)(=O)N(C)C[C@H]2OCCCC[C@@H](C)Oc3ccc(NC(=O)CCC(F)(F)F)cc3C(=O)N([C@H](C)CO)C[C@@H]2C)cc1	n	n	n	n	n	x
Cc1ccccc1Nc1nc(N)nc(COC(=O)[C@@H](NC(=O)c2ccco2)C(C)C)n1	n	n	n	n	n	n
COc1ccc(-c2ccc(CN3C(CC(C)C)C(=O)N(Cc4cn(Cc5ccco5)nn4)CCS3(=O)=O)cc2)cc1 (centres undefined)	n	n	n	n	n	x
O=[N+]([O-])c1ccc(NC(=S)N2CCN(c3ccccc3)CC2)cc1	n	n	n	n	n	n
Cc1ccc(NC(=S)N=Nc2c(O)n(C)c3ccc(S(=O)(=O)N4CCOCC4)cc23)cc1C	n	n	n	n	31	n
